# What was measured:
# Conditions in all cases: stereoisomer not certain
# OR51L1 (Homo sapiens) = target: T1, OR51L1 (Homo sapiens) (UniProt Q8NGJ5)
# T1 sequence (whole entry): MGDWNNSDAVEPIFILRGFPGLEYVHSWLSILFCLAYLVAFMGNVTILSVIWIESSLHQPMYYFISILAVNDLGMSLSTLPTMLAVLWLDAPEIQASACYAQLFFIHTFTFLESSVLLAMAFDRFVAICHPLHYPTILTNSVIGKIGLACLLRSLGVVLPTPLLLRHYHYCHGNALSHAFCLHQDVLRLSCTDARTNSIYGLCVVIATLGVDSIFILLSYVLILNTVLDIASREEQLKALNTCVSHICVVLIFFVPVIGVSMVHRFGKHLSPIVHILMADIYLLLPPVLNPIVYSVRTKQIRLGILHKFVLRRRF
# In short: (§1)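 Transient luciferase assays in mammalian cell lines were common, though methods varied by source. The values come from published papers and their supplementary material, with extra details from the original authors when needed. Responsive refers to a measured signal the original authors judged statistically different from baseline, and non-responsive (inactive) to the remainder.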
# OR51F2 (Homo sapiens) = OR51F2 (Homo sapiens) (UniProt Q8NH61)
# Chain of OR51F2 (Homo sapiens) (Q8NH61 whole entry): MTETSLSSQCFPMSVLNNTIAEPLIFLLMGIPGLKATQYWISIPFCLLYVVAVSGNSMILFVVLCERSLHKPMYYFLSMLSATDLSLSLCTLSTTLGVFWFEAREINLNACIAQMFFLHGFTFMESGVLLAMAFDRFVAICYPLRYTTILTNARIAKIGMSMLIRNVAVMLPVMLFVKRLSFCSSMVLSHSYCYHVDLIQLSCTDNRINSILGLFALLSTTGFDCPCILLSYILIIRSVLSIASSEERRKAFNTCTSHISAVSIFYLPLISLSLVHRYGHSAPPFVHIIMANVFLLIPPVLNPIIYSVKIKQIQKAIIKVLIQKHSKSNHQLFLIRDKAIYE
# In short: as §1
# OR51G1 (Homo sapiens) = OR51G1 (Homo sapiens) (UniProt Q8NGK1)
# Chain of OR51G1 (Homo sapiens) (Q8NGK1 whole entry): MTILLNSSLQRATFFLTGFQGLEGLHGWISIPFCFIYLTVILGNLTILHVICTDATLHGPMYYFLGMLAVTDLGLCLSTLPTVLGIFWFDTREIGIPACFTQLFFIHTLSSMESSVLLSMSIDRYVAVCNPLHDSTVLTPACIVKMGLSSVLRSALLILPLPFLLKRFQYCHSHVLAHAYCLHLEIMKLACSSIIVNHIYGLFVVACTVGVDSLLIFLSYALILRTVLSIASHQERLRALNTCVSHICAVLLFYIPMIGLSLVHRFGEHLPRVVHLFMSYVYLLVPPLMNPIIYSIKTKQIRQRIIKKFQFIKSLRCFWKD
# In short: as §1
# OR51G2 (Homo sapiens) = OR51G2 (Homo sapiens) (UniProt Q8NGK0)
# Chain of OR51G2 (Homo sapiens) (Q8NGK0 whole entry): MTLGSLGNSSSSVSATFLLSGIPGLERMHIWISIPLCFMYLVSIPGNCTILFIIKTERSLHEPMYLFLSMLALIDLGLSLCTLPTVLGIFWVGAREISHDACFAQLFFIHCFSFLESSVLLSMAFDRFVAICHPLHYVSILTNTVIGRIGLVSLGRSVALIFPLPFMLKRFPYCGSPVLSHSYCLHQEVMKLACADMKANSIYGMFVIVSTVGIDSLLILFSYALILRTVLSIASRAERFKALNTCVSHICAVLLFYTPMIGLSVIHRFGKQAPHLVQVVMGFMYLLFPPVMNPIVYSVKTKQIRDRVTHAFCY
# In short: as §1
# OR51I1 (Homo sapiens) = OR51I1 (Homo sapiens) (UniProt Q9H343)
# Chain of OR51I1 (Homo sapiens) (Q9H343 whole entry): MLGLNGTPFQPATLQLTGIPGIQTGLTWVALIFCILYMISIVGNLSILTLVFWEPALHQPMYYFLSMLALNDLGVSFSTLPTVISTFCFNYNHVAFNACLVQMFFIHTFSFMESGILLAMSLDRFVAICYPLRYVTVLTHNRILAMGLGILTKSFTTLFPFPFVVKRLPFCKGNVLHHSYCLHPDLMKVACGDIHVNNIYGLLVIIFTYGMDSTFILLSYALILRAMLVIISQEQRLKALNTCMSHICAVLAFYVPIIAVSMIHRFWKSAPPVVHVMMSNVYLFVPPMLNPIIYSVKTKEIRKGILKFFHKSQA
# In short: as §1
# OR51I2 (Homo sapiens) = OR51I2 (Homo sapiens) (UniProt Q9H344)
# Chain of OR51I2 (Homo sapiens) (Q9H344 whole entry): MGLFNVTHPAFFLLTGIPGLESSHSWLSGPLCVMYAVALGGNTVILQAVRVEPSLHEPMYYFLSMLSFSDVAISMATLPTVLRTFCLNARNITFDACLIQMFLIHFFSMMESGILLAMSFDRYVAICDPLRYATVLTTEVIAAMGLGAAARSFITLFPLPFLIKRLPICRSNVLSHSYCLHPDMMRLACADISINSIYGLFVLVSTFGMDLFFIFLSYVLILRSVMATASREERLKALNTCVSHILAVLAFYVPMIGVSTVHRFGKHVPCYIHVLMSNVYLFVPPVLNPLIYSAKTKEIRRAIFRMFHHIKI
# In short: as §1
# OR51J1 (Homo sapiens) = OR51J1 (Homo sapiens) (UniProt Q9H342)
# Chain of OR51J1 (Homo sapiens) (Q9H342 whole entry): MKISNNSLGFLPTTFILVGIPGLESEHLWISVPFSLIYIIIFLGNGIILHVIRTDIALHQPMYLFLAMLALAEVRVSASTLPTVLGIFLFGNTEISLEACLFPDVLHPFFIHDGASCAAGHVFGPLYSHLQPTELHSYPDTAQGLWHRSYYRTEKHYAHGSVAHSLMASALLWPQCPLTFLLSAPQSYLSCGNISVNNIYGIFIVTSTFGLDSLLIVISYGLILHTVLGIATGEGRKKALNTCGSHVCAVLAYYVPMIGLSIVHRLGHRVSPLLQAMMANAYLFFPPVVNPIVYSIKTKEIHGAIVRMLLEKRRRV
# In short: as §1
# OR51M1 (Homo sapiens) = OR51M1 (Homo sapiens) (UniProt Q9H341)
# Chain of OR51M1 (Homo sapiens) (Q9H341 whole entry): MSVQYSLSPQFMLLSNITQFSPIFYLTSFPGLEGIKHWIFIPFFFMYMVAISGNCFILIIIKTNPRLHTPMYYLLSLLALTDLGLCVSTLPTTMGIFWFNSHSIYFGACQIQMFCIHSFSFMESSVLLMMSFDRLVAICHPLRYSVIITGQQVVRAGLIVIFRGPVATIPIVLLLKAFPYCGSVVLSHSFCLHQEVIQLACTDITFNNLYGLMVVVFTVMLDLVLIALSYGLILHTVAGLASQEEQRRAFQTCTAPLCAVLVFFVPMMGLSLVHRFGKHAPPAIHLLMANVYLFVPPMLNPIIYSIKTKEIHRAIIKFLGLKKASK
# In short: as §1
# OR51Q1 (Homo sapiens) = OR51Q1 (Homo sapiens) (UniProt Q8NH59)
# Chain of OR51Q1 (Homo sapiens) (Q8NH59 whole entry): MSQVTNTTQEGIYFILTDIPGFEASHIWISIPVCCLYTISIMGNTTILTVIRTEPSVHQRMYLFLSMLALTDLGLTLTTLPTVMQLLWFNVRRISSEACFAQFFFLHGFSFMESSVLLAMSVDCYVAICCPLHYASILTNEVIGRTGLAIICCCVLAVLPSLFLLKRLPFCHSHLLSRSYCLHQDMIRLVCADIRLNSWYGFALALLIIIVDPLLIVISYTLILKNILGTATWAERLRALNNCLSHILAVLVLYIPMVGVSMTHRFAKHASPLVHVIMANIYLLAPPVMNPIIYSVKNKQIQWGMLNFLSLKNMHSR
# In short: as §1
# OR51S1 (Homo sapiens) = OR51S1 (Homo sapiens) (UniProt Q8NGJ8)
# Chain of OR51S1 (Homo sapiens) (Q8NGJ8 whole entry): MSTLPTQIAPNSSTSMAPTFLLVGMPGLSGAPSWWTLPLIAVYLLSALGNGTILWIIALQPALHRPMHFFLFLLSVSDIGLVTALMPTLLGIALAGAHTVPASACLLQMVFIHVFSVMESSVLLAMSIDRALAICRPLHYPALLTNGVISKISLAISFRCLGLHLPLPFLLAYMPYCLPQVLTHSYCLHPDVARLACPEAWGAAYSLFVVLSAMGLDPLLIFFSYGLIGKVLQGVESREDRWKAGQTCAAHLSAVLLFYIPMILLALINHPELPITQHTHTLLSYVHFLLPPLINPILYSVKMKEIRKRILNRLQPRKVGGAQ
# In short: as §1
# OR51V1 (Homo sapiens) = OR51V1 (Homo sapiens) (UniProt Q9H2C8)
# Chain of OR51V1 (Homo sapiens) (Q9H2C8 whole entry): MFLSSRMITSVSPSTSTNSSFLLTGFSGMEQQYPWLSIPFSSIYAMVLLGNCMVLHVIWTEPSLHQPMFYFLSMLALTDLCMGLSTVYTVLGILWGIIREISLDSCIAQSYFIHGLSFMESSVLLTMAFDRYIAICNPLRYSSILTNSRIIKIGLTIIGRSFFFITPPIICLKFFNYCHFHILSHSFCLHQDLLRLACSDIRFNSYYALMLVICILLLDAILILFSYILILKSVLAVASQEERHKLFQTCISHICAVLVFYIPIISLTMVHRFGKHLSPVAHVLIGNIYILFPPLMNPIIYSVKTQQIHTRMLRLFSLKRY
# In short: as §1
# OR52A1 (Homo sapiens) = OR52A1 (Homo sapiens) (UniProt Q9UKL2)
# Chain of OR52A1 (Homo sapiens) (Q9UKL2 whole entry): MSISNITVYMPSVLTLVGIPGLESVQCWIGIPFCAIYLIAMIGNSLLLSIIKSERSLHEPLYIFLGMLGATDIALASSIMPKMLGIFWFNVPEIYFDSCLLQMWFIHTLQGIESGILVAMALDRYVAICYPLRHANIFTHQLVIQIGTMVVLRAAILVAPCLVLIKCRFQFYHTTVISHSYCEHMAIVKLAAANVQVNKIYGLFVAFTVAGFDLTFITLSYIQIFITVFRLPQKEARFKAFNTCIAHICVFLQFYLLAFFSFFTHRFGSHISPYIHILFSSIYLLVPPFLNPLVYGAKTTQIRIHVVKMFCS
# In short: as §1
# OR52A5 (Homo sapiens) = OR52A5 (Homo sapiens) (UniProt Q9H2C5)
# Chain of OR52A5 (Homo sapiens) (Q9H2C5 whole entry): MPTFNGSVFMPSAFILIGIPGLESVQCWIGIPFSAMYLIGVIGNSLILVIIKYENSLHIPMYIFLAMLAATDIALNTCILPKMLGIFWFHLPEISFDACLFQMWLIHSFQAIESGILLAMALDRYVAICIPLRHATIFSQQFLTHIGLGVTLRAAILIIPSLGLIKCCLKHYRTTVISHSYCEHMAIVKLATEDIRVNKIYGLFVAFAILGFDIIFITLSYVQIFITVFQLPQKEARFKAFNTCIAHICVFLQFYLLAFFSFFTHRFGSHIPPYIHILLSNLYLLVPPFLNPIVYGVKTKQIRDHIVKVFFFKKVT
# In short: as §1
# OR52B2 (Homo sapiens) = OR52B2 (Homo sapiens) (UniProt Q96RD2)
# Chain of OR52B2 (Homo sapiens) (Q96RD2 whole entry): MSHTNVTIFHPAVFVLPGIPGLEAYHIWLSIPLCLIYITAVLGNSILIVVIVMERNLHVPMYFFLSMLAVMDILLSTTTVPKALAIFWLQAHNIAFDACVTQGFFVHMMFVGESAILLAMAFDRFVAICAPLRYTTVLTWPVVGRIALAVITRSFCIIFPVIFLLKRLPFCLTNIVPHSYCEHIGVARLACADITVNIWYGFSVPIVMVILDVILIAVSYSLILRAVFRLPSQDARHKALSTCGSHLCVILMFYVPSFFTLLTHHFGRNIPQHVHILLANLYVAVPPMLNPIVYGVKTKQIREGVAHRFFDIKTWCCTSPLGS
# In short: as §1
# OR52B4 (Homo sapiens) = OR52B4 (Homo sapiens) (UniProt Q8NGK2)
# Chain of OR52B4 (Homo sapiens) (Q8NGK2 whole entry): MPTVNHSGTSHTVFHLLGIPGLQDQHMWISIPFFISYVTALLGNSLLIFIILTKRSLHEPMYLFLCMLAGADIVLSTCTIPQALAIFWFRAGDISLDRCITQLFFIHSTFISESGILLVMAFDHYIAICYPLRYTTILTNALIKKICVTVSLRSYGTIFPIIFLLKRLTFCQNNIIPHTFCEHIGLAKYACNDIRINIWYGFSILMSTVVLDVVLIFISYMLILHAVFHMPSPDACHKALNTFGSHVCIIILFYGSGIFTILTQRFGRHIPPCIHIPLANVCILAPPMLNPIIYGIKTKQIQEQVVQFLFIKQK
# In short: as §1
# OR52B6 (Homo sapiens) = OR52B6 (Homo sapiens) (UniProt Q8NGF0)
# Chain of OR52B6 (Homo sapiens) (Q8NGF0 whole entry): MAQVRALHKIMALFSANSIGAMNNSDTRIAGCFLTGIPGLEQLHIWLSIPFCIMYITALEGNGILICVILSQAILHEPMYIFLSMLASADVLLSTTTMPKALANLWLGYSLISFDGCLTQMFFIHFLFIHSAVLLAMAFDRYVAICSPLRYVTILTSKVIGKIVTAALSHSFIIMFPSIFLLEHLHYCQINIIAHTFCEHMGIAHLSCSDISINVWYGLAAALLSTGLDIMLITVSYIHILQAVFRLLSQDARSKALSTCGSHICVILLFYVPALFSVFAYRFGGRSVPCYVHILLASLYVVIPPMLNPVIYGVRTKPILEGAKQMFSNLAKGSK
# In short: as §1
# OR51F1 (Homo sapiens) = OR51F1 (Homo sapiens) (UniProt A6NGY5)
# In short: as §1
# OR51H1 (Homo sapiens) = OR51H1 (Homo sapiens) (UniProt Q8NH63)
# In short: as §1
# OR51T1 (Homo sapiens) = OR51T1 (Homo sapiens) (UniProt Q8NGJ9)
# In short: as §1
# OR52A4P (Homo sapiens) = OR52A4P (Homo sapiens) (UniProt A6NMU1)
# In short: as §1
# 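Note: active if original authors judged signal statistically different from baseline.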
structure (smiles),measurement,setting,value
O=c1cc(O)c2ccccc2o1,odorant receptor agonist call,OR51L1 (Homo sapiens),inactive
CCC1CCC(=O)O1 (centres undefined),odorant receptor agonist call,OR51L1 (Homo sapiens),inactive
C=CCc1ccccc1,odorant receptor agonist call,OR51L1 (Homo sapiens),inactive
C=CCOC(=O)Cc1ccccc1,odorant receptor agonist call,OR51F2 (Homo sapiens),inactive
same,odorant receptor agonist call,OR51G1 (Homo sapiens),inactive
same,odorant receptor agonist call,OR51G2 (Homo sapiens),inactive
same,odorant receptor agonist call,OR51I1 (Homo sapiens),inactive
same,odorant receptor agonist call,OR51I2 (Homo sapiens),inactive
same,odorant receptor agonist call,OR51J1 (Homo sapiens),inactive
same,odorant receptor agonist call,OR51L1 (Homo sapiens),active
same,odorant receptor agonist call,OR51M1 (Homo sapiens),inactive
same,odorant receptor agonist call,OR51Q1 (Homo sapiens),inactive
same,odorant receptor agonist call,OR51S1 (Homo sapiens),inactive
same,odorant receptor agonist call,OR51V1 (Homo sapiens),inactive
same,odorant receptor agonist call,OR52A1 (Homo sapiens),inactive
same,odorant receptor agonist call,OR52A5 (Homo sapiens),inactive
same,odorant receptor agonist call,OR52B2 (Homo sapiens),inactive
same,odorant receptor agonist call,OR52B4 (Homo sapiens),inactive
same,odorant receptor agonist call,OR52B6 (Homo sapiens),inactive
Cc1c([N+](=O)[O-])c(C)c([N+](=O)[O-])c(C(C)(C)C)c1[N+](=O)[O-],odorant receptor agonist call,OR51F1 (Homo sapiens),inactive
same,odorant receptor agonist call,OR51F2 (Homo sapiens),inactive
same,odorant receptor agonist call,OR51G1 (Homo sapiens),inactive
same,odorant receptor agonist call,OR51G2 (Homo sapiens),inactive
same,odorant receptor agonist call,OR51H1 (Homo sapiens),inactive
same,odorant receptor agonist call,OR51I1 (Homo sapiens),inactive
same,odorant receptor agonist call,OR51I2 (Homo sapiens),inactive
same,odorant receptor agonist call,OR51J1 (Homo sapiens),inactive
same,odorant receptor agonist call,OR51L1 (Homo sapiens),inactive
same,odorant receptor agonist call,OR51M1 (Homo sapiens),inactive
same,odorant receptor agonist call,OR51Q1 (Homo sapiens),inactive
same,odorant receptor agonist call,OR51S1 (Homo sapiens),inactive
same,odorant receptor agonist call,OR51T1 (Homo sapiens),inactive
same,odorant receptor agonist call,OR51V1 (Homo sapiens),inactive
same,odorant receptor agonist call,OR52A1 (Homo sapiens),inactive
same,odorant receptor agonist call,OR52A4P (Homo sapiens),inactive
same,odorant receptor agonist call,OR52A5 (Homo sapiens),inactive
same,odorant receptor agonist call,OR52B2 (Homo sapiens),inactive
same,odorant receptor agonist call,OR52B4 (Homo sapiens),inactive
same,odorant receptor agonist call,OR52B6 (Homo sapiens),inactive
